Screening results as filed in PubChem.
Shown are actives, neighbours in structure and some others; about 9.3% of the full set was active somewhere.
PostGolgi ctrl = growth inhibition of yeast control strain, primary screen, counter-screen for post-Golgi transport modulator project | efflux-deficient yeast background strain, growth absorbance A615, 16 h | inhibition, % at 10 µM | actives 5% (n = 98,000)
D1 allo mod = D1 CRE-luciferase signal change, two-sided – cell-based, HEK293 D1, dopamine EC30, D1 allosteric modulator project, primary screen. D(1A) dopamine receptor (Homo sapiens), P21728. dopamine EC30 potentiation; actives deviate in either direction. B-score at 10 µM. actives 5.9% (n = 58,000);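 active = luminescence count or its row- and column-corrected plate score outside the 99.7% band of the plate's sample wells, on either side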
tolC growth inh = growth inhibitors of E. coli tolC mutant, primary screen, strain BW25113 ΔtolC::kan, 384-well; OD615; growth inhibition, % at 10 µM (by protocol); actives 2.2% (n = 65,000);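 active = growth inhibition at or above a cutoff equal to the mean over every tested compound plus 3 SD, cut at about 60% in these data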;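 also: growth measured after 20 h incubation at 37 °C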
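Doses: one dose of 10 µM final / Material: E. coli BW25113 ΔtolC::kan, tolC deletion mutant strain / Buffer or medium: LB with kanamycin 50 µg/mL / Evaluation: percent growth inhibition / Detection: optical density read at 615 nm / Incubation: 37 °C, 20 h exposure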
PostGolgi yeast = phenotypic screen on post-Golgi transport, primary screen; inhibition, % at 10 µM; post-Golgi transport phenotypic cell assay; actives 0.9% (n = 98,000);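 also: yeast cells grown in 1536-well plates; yeast grown about 18 h at 30C before absorbance read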
DAT uptake mod = changed hDAT dopamine uptake under cocaine IC80, either direction, primary screen, cocaine antagonist project, cell-based, LLC-PK1 hDAT, [14C]-dopamine uptake, MLSMR; Sodium-dependent dopamine transporter (Homo sapiens), Q01959; LLC-PK1 hDAT cells, [14C]-dopamine uptake with cocaine IC80; actives deviate in either direction; B-score at 10 µM; actives 1.3% (n = 110,000); AID 449768, 2010;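 active = Z score or B-score, a plate-position-corrected score, falls beyond the plate's 99.7% confidence bounds, in either direction; inactive = both scores lie inside the 99.7% bounds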
Target sequence (Q01959 whole entry, looked up): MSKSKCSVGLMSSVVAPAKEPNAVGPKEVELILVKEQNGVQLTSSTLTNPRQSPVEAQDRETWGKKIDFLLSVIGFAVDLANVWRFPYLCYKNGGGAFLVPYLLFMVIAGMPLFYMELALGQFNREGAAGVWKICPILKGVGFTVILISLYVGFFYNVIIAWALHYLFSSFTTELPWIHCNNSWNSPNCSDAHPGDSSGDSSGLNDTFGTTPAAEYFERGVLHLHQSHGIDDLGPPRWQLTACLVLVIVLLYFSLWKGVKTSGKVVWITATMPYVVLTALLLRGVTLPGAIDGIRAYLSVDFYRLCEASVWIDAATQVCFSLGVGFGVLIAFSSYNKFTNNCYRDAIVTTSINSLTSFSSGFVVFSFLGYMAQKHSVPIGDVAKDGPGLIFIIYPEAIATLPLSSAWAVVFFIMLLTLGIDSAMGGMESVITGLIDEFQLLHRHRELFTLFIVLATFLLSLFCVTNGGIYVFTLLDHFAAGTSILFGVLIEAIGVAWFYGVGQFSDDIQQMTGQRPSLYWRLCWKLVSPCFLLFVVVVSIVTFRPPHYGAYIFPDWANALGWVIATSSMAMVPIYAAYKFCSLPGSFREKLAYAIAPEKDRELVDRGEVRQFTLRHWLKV
E coli WT exp = growth inhibitors of wild-type E. coli, primary screen, strain BW25113, expanded library, OD600 | growth inhibition, % at 100 µM | actives 0.15% (n = 98,000) | OD600 absorbance;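 active = growth inhibition above about 50% at one test dose, limit read from the data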;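 also: growth measured after 20 h incubation at 37 °C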
Numbers stand for hits; – = inactive; · = no result given. Rule as the data show it, unless noted: active = inhibition above about 30%; inactive = the rest.

SMILES | PostGolgi ctrl | D1 allo mod | tolC growth inh | PostGolgi yeast | DAT uptake mod | E coli WT exp
O=C(Nc1cccc(-c2nc3ncccc3o2)c1)c1cc2ccccc2o1 | 34.9 | – | – | – | – | –
COC(=O)C1=C(C)N(C)C(C)=C(C(=O)OC)C1c1ccc(F)c(Br)c1 | 52.7 | – | 73.5 | – | – | –
CCOc1ccc(S(=O)(=O)N/N=C2/CC(c3ccccc3)Oc3ccccc32)cc1 (stereo not drawn) | – | · | · | – | – | –
Cc1cccc(-c2noc(-c3cc4ccccc4oc3=O)n2)c1 | – | · | · | – | – | –
O=c1c2ccccc2c(-c2ccc(Cl)cc2)nn1-c1ccccc1 | 40 | · | · | – | – | –
Cc1cc(NC(=O)CCC(=O)N(CC(=O)NC2CCCC2)c2ccc3c(c2)OCCO3)no1 | – | · | – | – | – | –
CCOC(=O)N1CCN(S(=O)(=O)c2ccc(Br)s2)CC1 | – | – | – | – | – | –
Cc1nn(C)c(Oc2ccccc2)c1CCNS(=O)(=O)c1ccccc1 | 38 | · | · | – | – | –
Cc1nn(-c2ccc(Cl)c(Cl)c2Cl)c(=O)c2ccccc12 | – | · | · | – | – | –
COc1ccc(NC(=O)CN2CCCN(S(=O)(=O)c3ccc(F)cc3)CC2)cc1 | – | · | · | – | – | –
CCCOc1ccc(C(C)=O)cc1CSc1nc(O)cc(=O)[nH]1 | – | · | · | – | – | –
O=C(CSc1nnnn1-c1ccc2c(c1)OCO2)NCc1ccccc1 | – | – | – | – | – | –
Cc1nn(Cc2ccc(F)cc2)c(C)c1NC(=O)c1cnn2c1NC(c1cccs1)CC2C(F)(F)F (stereo not drawn) | – | · | · | – | 2.9 | –
C#CCOc1ccc(Cl)cc1/C=N/O | – | – | – | – | – | –
CC1=CC(C)(C)N2C(=O)C3(C(C#N)=C(N)Oc4cc(O)ccc43)c3cccc1c32 (stereo not drawn) | – | – | 99.8 | – | – | –
Cc1ccccc1N=C(NOCc1ccc(Cl)cc1Cl)c1nonc1N | 35.5 | · | · | – | – | –
C=CCOC(=O)C1=C(C)NC(SCC)=C(C#N)C1c1ccc(Cl)cc1 (stereo not drawn) | 55.3 | · | · | – | – | –
COc1ccc2[nH]c3c(=O)n(CCCCC(=O)NCCN4CCCC4)c(=S)[nH]c3c2c1 | – | – | 61 | – | – | –
Cn1c2c(c(=O)n(C)c1=O)C(c1ccccc1OC(F)F)C1=C(CCCC1=O)N2 (stereo not drawn) | – | – | – | – | – | –
Cc1ccc(SCCC(=O)Nc2cccc(N(C)S(C)(=O)=O)c2)cc1 | – | · | · | – | – | –
Cc1ccc(S(=O)(=O)NC2CCCC(C(=O)O)C2)cc1 (stereo not drawn) | – | – | – | – | – | –
CCc1cc2c(=O)c(-c3nc4ccccc4n3C)c(C)oc2c(CN2CCN(CCO)CC2)c1O | – | – | – | 52.0 | – | –
CCCOC(=O)c1ccc(Oc2cn[nH]c2-c2ccc(OCC)cc2O)cc1 | – | · | 69.8 | – | – | –
O=C(Nc1ccc(Br)cc1Cl)Nn1cnnc1 | 34 | · | – | – | – | –
CCCCC(CC)Cn1c2nc3ccccc3nc2c2c(=N)oc(C)nc21 (stereo not drawn) | 72 | – | – | – | · | –
SMILES | PostGolgi ctrl | D1 allo mod | tolC growth inh | PostGolgi yeast | DAT uptake mod | E coli WT exp
CC(C)NC(=O)c1c(CSc2ccccc2)noc1C(=O)NCc1ccccc1 | · | · | · | · | 2.8 | ·
Cc1ccc(-c2csc3nnc(SCC(=O)Nc4cccc(C)n4)n23)cc1 | – | – | – | 34.7 | – | –
CCOC(=O)c1cnn(-c2nc(-c3cccc(F)c3)cs2)c1C(F)(F)F | – | · | · | – | – | –
O=C(CSc1ccc2nnc(-c3ccncc3)n2n1)N1CCc2ccccc21 | · | – | – | · | · | ·
COc1ccccc1-c1nnc(SCC(=O)NCc2c(C)c(Cl)cc(C(C)C)c2O)o1 | – | – | – | – | · | –
COc1ccc(S(=O)(=O)N(C)CC(=O)NCc2cccnc2)cc1C | – | – | – | – | – | –
N#CC(C(=O)C12CC3CC(CC(C3)C1)C2)c1nc2ccccc2[nH]1 (stereo not drawn) | 73.7 | – | – | – | – | –
CCOc1ccccc1N1CCN(C(=O)c2cc3c(s2)CCC3)CC1 | 40 | – | – | – | – | –
COC(=O)Cn1cnc2c(C#N)c3n(c2c1=O)CCCC3 | – | · | · | – | – | –
CCOC(=O)c1c(C2COc3ccccc3O2)csc1NC(=O)c1ccco1 (stereo not drawn) | – | – | – | – | – | –
Cc1ccc2c(c1)C1CN(C)CCC1N2C(=O)Nc1ccc(Cl)cc1 (stereo not drawn) | – | -4.2 | – | – | – | –
Cc1ccc(C(=O)Nc2ccc(Cl)cn2)cc1 | – | -4.1 | – | – | – | –
FC(F)(F)c1cc(-c2ccco2)nc(NCCc2ccccc2)n1 | – | · | · | – | – | –
O=C(NC(NNc1ccc([N+](=O)[O-])cc1)(C(F)(F)F)C(F)(F)F)c1ccc(Cl)cc1 | 58 | · | · | – | – | –
Cc1ccc(Cl)c2c1NC(=O)C2(O)CC(=O)c1ccc(Br)cc1 (stereo not drawn) | – | · | · | – | – | –
Cc1cc(C)cc(C(=O)/C=C2\NC(=O)CS2)c1 | – | -1.8 | – | – | – | –
CC1(C)CC2(CCO1)CNC(=O)O2 (stereo not drawn) | – | – | – | – | – | –
CCOC(=O)C1=C(CN2c3ccccc3CC2C)NC(=O)NC1c1ccccc1 (stereo not drawn) | 33 | · | · | – | – | –
CCN(CC)S(=O)(=O)c1ccc(S(=O)(=O)N2CCN(CCC#N)CC2)cc1 | – | – | – | – | – | –
Clc1ccc(CSc2nnc(CNc3cccc(Cl)c3)o2)cc1 | 45 | · | · | – | · | –
CC(OC(=O)c1cc(=O)[nH]c2ccccc12)c1ccccc1 (stereo not drawn) | – | – | – | – | – | –
CCn1nc(NC(=O)c2ccncc2)c2cc3cc(C)ccc3nc21 | – | · | – | – | 2.2 | –
CCCCOC(=O)c1ccc(NC(=O)C2CCCO2)cc1 (stereo not drawn) | – | – | – | – | – | –
CC(C)(C)NC(=O)c1ccccc1-c1nc(-c2ccccc2Cl)no1 | 30.4 | – | – | – | – | –
CCSc1nnc(-c2ccc(Cl)cc2)c2ccccc12 | – | · | · | – | – | –
CCOC(=O)c1c(NC(=O)CSc2nnc(CNc3ccc(F)cc3)o2)sc(C)c1C | 38 | -4.5 | – | – | – | –
Cc1ccc(Cn2ccc(NC(=O)c3c(-c4ccccc4Cl)noc3C)n2)cc1 | – | – | – | – | – | –
CCc1cc2c3c(c(=O)oc2cc1OC)CCCC3 | 49 | – | – | – | – | –
